# Source: PubChem (several laboratories)
# The list is not random: actives were taken first. Their share in the collection is about 2%.
# PKA-R1A act: activators of PKA-R1A complex. AID 504707. activation, % at 11.4 µM. 340,000 tested, 0.083% active. PKA-R1A dissociation, Cy5-IP20 fluorescence polarization; scaled: DMSO 0%, 113 µM cGMP 100%;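 active = percent activation above the mean of all tested compounds plus 3 SD, cut at about 19% in these data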;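 also: higher means more PKAc released from R1A so a rise in polarization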
# dFosB act: activators of mouse delta FosB homodimer; purified delta FosB, TAMRA-CDK5 oligo fluorescence polarization; percent of positive-control signal above neutral wells; activation, % at 25 µM; 340,000 tested, 0.99% active; AID 493131;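 active = mean activation above about 17%, with every replicate also reaching it, limit read from the data, passing the limit was not always enough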
# Target sequence (P13346 whole entry, looked up): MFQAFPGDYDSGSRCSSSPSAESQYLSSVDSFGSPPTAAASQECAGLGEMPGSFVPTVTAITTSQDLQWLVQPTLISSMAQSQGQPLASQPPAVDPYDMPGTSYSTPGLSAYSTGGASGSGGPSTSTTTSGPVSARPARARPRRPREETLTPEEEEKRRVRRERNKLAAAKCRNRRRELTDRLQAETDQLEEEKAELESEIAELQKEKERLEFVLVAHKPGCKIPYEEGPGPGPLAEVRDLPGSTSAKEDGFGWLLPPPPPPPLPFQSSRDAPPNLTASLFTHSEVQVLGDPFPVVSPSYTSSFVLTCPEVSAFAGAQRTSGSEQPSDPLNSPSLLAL
# PKA-R2B act: activators of human PKA-R2B complex; activation, % at 11.4 µM; P22694+P31323; 340,000 tested, 0.079% active; PKA-R2B holoenzyme dissociation, Cy5-IP20 fluorescence polarization; R2B truncated from residue 108, S112A mutant; 0% DMSO only, 100% 113 µM cGMP;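 active = activation above a cutoff set at the mean over all compounds plus 3 SD, cut at about 18% in these data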;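 also: higher means more holoenzyme dissociation and a rise in polarization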
# CAL PDZ FP-1: CAL PDZ (human) peptide binding inhibition. Q9HD26. purified CAL PDZ, TMR-peptide fluorescence polarization, 1 h. inhibition, % at 24.9 µM. 300,000 tested, 0.92% active. AID 602252;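 active = mean inhibition of at least 30% with at least half of replicates also reaching 30%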
# NTR1 agonist: agonists of human neurotensin receptor NTR1. P30989. AID 493036. NTR1-U2OS beta-arrestin-GFP spot imaging, agonist mode. activation, % at 20 µM. 330,000 tested, 0.17% active;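 active = activation at or above 40% of the spot to cytoplasm intensity ratio, with at least 20 cells analyzed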
# CAL PDZ FP-2: blocks peptide binding to human CAL PDZ domain. Q9HD26. purified CAL PDZ, TMR-peptide fluorescence polarization, 1 h. inhibition, % at 20 µM. 330,000 tested, 0.02% active. AID 504414;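 active = highest replicate inhibition of at least 40%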
#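 System: tagged CAL PDZ domain. Schedule: 1 h room-temperature incubation prior to read. Signal: fluorescence polarization (mP). Measure: percent inhibition from loss of millipolarization.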
# A number is an active result; - = inactive; . = no result given.
SMILES,PKA-R1A act,dFosB act,PKA-R2B act,CAL PDZ FP-1,NTR1 agonist,CAL PDZ FP-2
Oc1ccc(-c2sc(Nc3ccccc3)n[n+]2-c2ccc(F)cc2)cc1,-,-,-,-,-,-
COc1ccc(-c2c(C)nn3c(N)c(-c4ccccc4)cnc23)cc1OC,-,-,-,-,-,-
CC(C)NC1CCC(Nc2ccnc3cc(Cl)ccc23)CC1 (centres undefined),-,17,-,-,.,-
O=S(=O)(c1ccccc1)N(CC(O)COc1ccccc1)c1ccccc1 (centres undefined),-,-,-,57,-,-
O=S(=O)(/N=C(/c1ccccc1)N1CCOCC1)c1ccc(Br)cc1,-,-,-,37,-,-
CC(C)CCN1CC(=O)N2[C@@H](Cc3c([nH]c4ccccc34)C2(C)C)C1=O,-,-,-,61,-,-
COc1ccc(C(=O)NC(C)c2cccnc2)cc1S(=O)(=O)N(C)Cc1ccccc1 (centres undefined),-,-,-,-,-,-
Clc1ccc2c(NCCNC3CCCCC3)ccnc2c1,-,45,-,-,.,-
COc1ccc(N2C(=O)CCC(C(=O)N3CCCCC3)C2c2ccc(F)cc2)cc1 (centres undefined),-,-,-,59,-,-
O=C(CNC(=O)c1ccccc1)N/N=C/c1cc(Br)ccc1O,-,-,-,-,-,-
CN1/C(=C\C(=O)COC(=O)Cn2nnc(-c3ccccc3)n2)C(C)(C)c2ccccc21,-,52,-,-,-,-
O=C(Cc1ccccc1)Nc1ncccc1Cl,.,.,.,.,-,.
O=C(NNS(=O)(=O)c1ccc([N+](=O)[O-])cc1)c1ccc([N+](=O)[O-])cc1,-,-,-,-,-,-
O=C(COC(=O)c1ccncc1)Nc1cccc2ccccc12,-,-,-,.,-,-
Cc1c(C(=O)N2CCCCC2)c(S(=O)(=O)NCc2ccccc2Cl)c(C)n1C,-,-,-,37.8,-,-
O=[N+]([O-])c1cccc(/C=N/Nc2nc(N3CCOCC3)nc(N3CCOCC3)n2)c1,-,-,-,-,-,-
O=C(c1cc2ccccc2oc1=O)N(Cc1ccccc1)CC1CCCO1 (centres undefined),-,-,-,-,-,-
CC(C)N(Cc1ccccc1)C(=O)COC(=O)CCC(=O)c1ccc(F)cc1,-,-,-,-,-,-
Cc1ccc2nc3n(c(=O)c2c1)-c1cc(Cl)ccc1C(=O)NC3Cc1ccc(O)cc1 (centres undefined),.,.,.,.,-,.
COc1ccc(C(=O)CCC(C)(C)[N+](=O)[O-])cc1OC,-,-,-,33.0,-,-
O=C(Cn1c2ccccc2c(=O)c2cc([N+](=O)[O-])ccc21)Nc1ccccc1Cl,-,63,-,-,-,-
Cc1cc(C)nc(Nc2n[nH]c(-c3cccc4ccccc34)n2)n1,-,-,-,-,-,-
Cc1sc(NC(=O)CN2CCCC2)nc1-c1ccc2c(c1)CCN2C(=O)c1cccc(F)c1,-,-,-,165,-,-
C#CC1(O)CCC2C3CCc4cc(O)cc(C)c4C3CCC21C (centres undefined),-,-,-,.,.,-
CCCCC(=O)NC(c1ccccc1Cl)c1ccc2cccnc2c1O (centres undefined),-,-,-,58,-,-
SMILES,PKA-R1A act,dFosB act,PKA-R2B act,CAL PDZ FP-1,NTR1 agonist,CAL PDZ FP-2
Cc1ccc(C2CC(c3cccs3)=NN2C(=O)CCl)cc1 (centres undefined),-,-,-,91,-,.
COc1ccc(N2C(=O)CCC(C(=O)N3CCC(C(N)=O)CC3)C2c2ccc(F)cc2)cc1 (centres undefined),-,-,-,-,-,-
Fc1ccc(-c2cc3nc(-c4ccccc4)cc(N4CCN(CCN5CCOCC5)CC4)n3n2)cc1,-,20,-,-,.,-
CCOC(=O)c1c(C)[nH]c(C)c1S(=O)(=O)N(C)CC(=O)Nc1ccccc1,-,-,-,-,-,-
N#Cc1cccc2c1-c1ccccc1/C2=N/NC(N)=O,-,-,-,-,-,.
Cc1cccc(C(=O)NCC(=O)NC(C)CCc2ccccc2)c1 (centres undefined),-,-,-,32,-,-
CCCCCC(=O)NC(=S)Nc1ccc2oc(=O)ccc2c1,-,-,-,86,-,-
O=c1c2ccccc2oc2c1oc1ccccc12,-,-,-,-,-,-
Cc1cc(C(=O)NNC(=O)Nc2cccc(C(F)(F)F)c2)no1,.,-,.,-,-,-
C[C@H](CO)N1C[C@H](C)[C@@H](CN(C)C(=O)Nc2ccc3c(c2)OCO3)Oc2c(NC(=O)Cc3ccccc3)cccc2C1=O,-,-,-,-,-,-
COc1cc(/C=C/C(=O)OCC(=O)c2ccc[nH]2)cc(OC)c1OC,-,-,-,40,-,-
CCN1/C(=C/c2ccc3cccc(C)c3[n+]2CC)Sc2ccccc21,-,66,-,.,-,-
Cc1ccc(-c2csc(NC(=O)C[n+]3cc(-c4ccc(C)cc4)n4c3CCC4)n2)cc1,-,37,-,-,-,-
CC(C)(C)c1ccc(-n2ncc3c2CCCC3NC(=O)CCCn2cncn2)cc1 (centres undefined),-,-,-,-,-,-
Cc1ccc(CNC(=O)CSc2nc(=O)n3ccc(C)cc3n2)cc1,-,.,-,.,.,.
COc1cccc(NC(=O)c2ccc3nsnc3c2)c1,-,-,-,49,-,-
COc1ccc(NC(=O)CSc2nc3n[nH]c(C)c3c(=N)n2-c2ccc(Cl)c(C)c2)cc1OC,-,44.2,-,-,-,-
O=[N+]([O-])c1cccnc1Nc1ccc(Cl)cc1,-,.,-,.,.,.
O=C(CCCCn1c(=O)c2ccccc2n(CC(=O)Nc2ccc(F)cc2)c1=O)NCc1ccco1,-,-,-,.,-,-
CCOC(=O)c1cnn(-c2ccc([N+](=O)[O-])cc2)c1N,-,-,-,60.2,-,-
COc1ccc(NC(C)=O)cc1NC(=O)C1CCCN1C(=O)c1cccs1 (centres undefined),-,-,-,48,-,-
Cc1cc2nc(CN(C)C(=O)C3CCC(=O)N(C4CCCC4)C3)[nH]c2cc1C (centres undefined),-,.,-,.,.,.
Cc1cc(NC(=O)c2c(Br)c(C)nn2C)no1,-,-,-,82.7,-,-
CC(C)(C)C(=O)Nc1ccccc1C(=O)Nc1ccncc1,-,-,-,-,-,-
C#CCn1c(=NC(=O)c2ccccc2[N+](=O)[O-])sc2cc(S(C)(=O)=O)ccc21,-,33.4,-,-,-,-
Cc1ccc(C(C)C)c(OCC(=O)NC2CCN(C)CC2)c1,-,-,-,-,-,-
CC(COc1ccccc1)OC(=O)Nc1ccccc1 (centres undefined),-,-,-,61,.,-
